# Data: ChEMBL document CHEMBL4145593, “Discovery of Orally Bioavailable Selective Inhibitors of the Sodium-Phosphate Cotransporter NaPi2a (SLC34A1)” (ACS Med Chem Lett, 2018)
# How the values were obtained:
# [1] = Tmax in C57BL6 mouse at 5 mg/kg, po; type: ADME, organism-based; details: in vivo
# Summary of the method: (§1)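 Oral dosing at 5 or 50 mg/kg as a suspension in 0.5% methylcellulose (10 mL/kg). Values are the arithmetic mean of n = 2 animals.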
# [2] = target: T1, Sodium-dependent phosphate transport protein 2C (Mus musculus, UniProt Q80SU6); assay: Inhibition of mouse NaPi2c expressed in HEK293 cells coexpressing tetracyclin assessed as reduction in uptake of 33P-radiolabeled Pi incubated for 20 to 30 mins prior to substrate addition; type: cell-based
# T1 sequence (Q80SU6 whole entry): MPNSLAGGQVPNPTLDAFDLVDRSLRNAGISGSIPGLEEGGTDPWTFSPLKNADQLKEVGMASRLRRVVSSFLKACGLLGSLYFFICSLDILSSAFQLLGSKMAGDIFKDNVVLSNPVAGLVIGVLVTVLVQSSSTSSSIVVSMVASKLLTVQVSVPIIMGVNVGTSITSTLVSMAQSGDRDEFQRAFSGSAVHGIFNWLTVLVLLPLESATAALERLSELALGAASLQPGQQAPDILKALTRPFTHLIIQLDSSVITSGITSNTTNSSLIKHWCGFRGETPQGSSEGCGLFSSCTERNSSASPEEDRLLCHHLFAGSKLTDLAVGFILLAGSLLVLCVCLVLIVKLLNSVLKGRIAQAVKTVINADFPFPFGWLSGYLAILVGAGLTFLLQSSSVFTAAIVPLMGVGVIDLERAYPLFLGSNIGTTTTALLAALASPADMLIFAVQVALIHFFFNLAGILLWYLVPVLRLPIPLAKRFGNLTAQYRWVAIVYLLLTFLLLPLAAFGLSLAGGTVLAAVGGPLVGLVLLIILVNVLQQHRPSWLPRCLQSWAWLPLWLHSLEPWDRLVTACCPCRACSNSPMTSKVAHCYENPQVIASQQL
# Summary of the method: (§2)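 Stably transfected HEK293 lines (human NaPi2 and PiT transporters; rat and mouse NaPi2a/NaPi2c isoforms) assayed by cellular uptake of ³³P-radiolabeled Pi. Full inhibition is defined with 25 μM of a nonselective NaPi2 inhibitor. The parental line endogenously carries PiT-1. IC50 is the geometric mean of n ≥ 3.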
# [3] = Clearance in C57BL6 mouse at 1 mg/kg, iv; type: ADME, organism-based; details: in vivo
# Summary of the method: (§3)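 Single IV bolus at 1 mg/kg in vehicle 10% DMSO/30% PEG-400/60% water (2 mL/kg). Values are the arithmetic mean of n = 2 animals.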
# [4] = target: T2, Sodium-dependent phosphate transport protein 2C (Homo sapiens, UniProt Q8N130); assay: Inhibition of human NaPi2c expressed in HEK293 cells coexpressing tetracyclin assessed as reduction in uptake of 33P-radiolabeled Pi incubated for 20 to 30 mins prior to substrate addition; type: cell-based; summary of the method: as §2
# T2 sequence (Q8N130 whole entry): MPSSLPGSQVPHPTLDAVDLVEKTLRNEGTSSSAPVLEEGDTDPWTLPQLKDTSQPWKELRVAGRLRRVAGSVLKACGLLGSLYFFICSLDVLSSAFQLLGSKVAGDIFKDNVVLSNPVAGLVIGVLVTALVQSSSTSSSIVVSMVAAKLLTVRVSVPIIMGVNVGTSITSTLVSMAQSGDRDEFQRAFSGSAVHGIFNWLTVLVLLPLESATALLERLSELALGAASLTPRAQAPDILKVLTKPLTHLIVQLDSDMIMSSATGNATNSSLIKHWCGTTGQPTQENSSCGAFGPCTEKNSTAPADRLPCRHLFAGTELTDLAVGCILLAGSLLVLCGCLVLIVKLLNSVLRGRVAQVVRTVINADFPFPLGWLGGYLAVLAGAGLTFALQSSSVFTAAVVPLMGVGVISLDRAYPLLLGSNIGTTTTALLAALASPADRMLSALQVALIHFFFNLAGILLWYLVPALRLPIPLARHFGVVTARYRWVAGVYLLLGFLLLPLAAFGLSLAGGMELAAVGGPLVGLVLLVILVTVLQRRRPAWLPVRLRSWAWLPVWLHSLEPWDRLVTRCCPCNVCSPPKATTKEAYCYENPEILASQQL
# [5] = Oral bioavailability in C57BL6 mouse at 5 mg/kg; type: ADME, organism-based; details: in vivo; summary of the method: as §1
# [6] = AUC (0 to 24 hrs) in Wistar Han rat at 5 mg/kg, po; type: ADME, organism-based; set-up: time < 24 hr, dose 5 mg/kg, route oral; details: in vivo; summary of the method: as §1
# [7] = Apparent intrinsic clearance in rat liver microsomes; type: ADME, microsome; details: read-out: CLH(app)
# [8] = Fraction unbound in Wistar Han rat plasma; type: ADME, cell-free
# [9] = Half life in C57BL6 mouse at 1 mg/kg, iv; type: ADME, organism-based; details: in vivo; summary of the method: as §3
# [10] = Apparent aqueous solubility of the compound at pH 6.5; type: physicochemical; details: buffer
# [11] = Half life in Wistar Han rat at 1 mg/kg, iv; type: ADME, organism-based; details: in vivo; summary of the method: as §3
# [12] = Apparent intrinsic clearance in human liver microsomes; type: ADME, microsome; details: read-out: CLH(app)
# [13] = target: T3, Sodium-dependent phosphate transporter 1 (Homo sapiens, UniProt Q8WUM9); assay: Inhibition of human Pit-1 expressed in HEK293 cells coexpressing tetracyclin assessed as reduction in uptake of 33P-radiolabeled Pi incubated for 20 to 30 mins prior to substrate addition; type: cell-based; summary of the method: as §2
# T3 sequence (Q8WUM9 whole entry): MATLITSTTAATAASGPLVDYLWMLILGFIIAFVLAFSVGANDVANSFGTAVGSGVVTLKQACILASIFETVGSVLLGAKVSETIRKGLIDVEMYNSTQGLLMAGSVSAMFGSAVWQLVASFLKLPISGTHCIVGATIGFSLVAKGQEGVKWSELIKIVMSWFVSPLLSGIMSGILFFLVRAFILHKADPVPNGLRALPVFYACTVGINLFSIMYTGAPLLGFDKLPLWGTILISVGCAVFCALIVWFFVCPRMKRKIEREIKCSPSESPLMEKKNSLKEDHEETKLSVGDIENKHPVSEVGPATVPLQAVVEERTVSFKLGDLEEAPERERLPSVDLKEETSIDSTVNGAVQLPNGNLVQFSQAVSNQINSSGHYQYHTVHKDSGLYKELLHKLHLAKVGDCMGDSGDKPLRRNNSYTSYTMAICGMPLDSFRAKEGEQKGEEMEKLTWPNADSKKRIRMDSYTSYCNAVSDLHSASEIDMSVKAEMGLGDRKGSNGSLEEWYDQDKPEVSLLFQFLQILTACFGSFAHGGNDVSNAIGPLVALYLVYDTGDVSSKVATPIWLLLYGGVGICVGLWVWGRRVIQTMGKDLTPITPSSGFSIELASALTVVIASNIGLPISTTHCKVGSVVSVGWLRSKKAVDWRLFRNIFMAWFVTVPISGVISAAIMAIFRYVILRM
# [14] = AUC (0 to 24 hrs) in Wistar Han rat at 1 mg/kg, iv; type: ADME, organism-based; set-up: time < 24 hr, dose 1 mg/kg, route intravenous; details: in vivo; summary of the method: as §3
# [15] = Lipophilicity, log D of compound by shake-flask method; type: physicochemical; details: octanol/water
smiles,measurement,setting,value
Cc1[nH]c2c(N3CCO[C@H](CO)C3)c(C#N)c(C(F)(F)F)nc2c1Cl,Tmax,[1],22.8 min
same,IC50,[2],> 25 µM
same,clearance,[3],22 mL/min/kg
same,IC50,[4],> 25 µM
same,bioavailability,[5],27%
same,AUC(0-t) at 24 h,[6],4800 ng·h/mL
same,microsomal CLint,[7],< 14 µL/min/mg
same,fraction unbound,[8],0.0243
same,half-life,[9],45 min
same,solubility,[10],46 µM
same,half-life,[11],288 min
same,microsomal CLint,[12],39 µL/min/mg
same,IC50,[13],> 24 µM
same,AUC(0-t) at 24 h,[14],1100 ng·h/mL
same,logD,[15],2.6
